Data on one protein can be found in ChEMBL document CHEMBL1123412, “Thiopurine methyltransferase: structure-activity relationships for benzoic acid inhibitors and thiophenol substrates” (J Med Chem, 1986).

What all share (format): tissue-based
Substrate in data set [1]: CC(=O)Nc1ccc(S)cc1
Description: (§1) Apparent binding constant for purified human kidney TPMT. The gist of the method:
(§2)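 Enzyme purified >300-fold from human kidney (100000g supernatant, ammonium sulfate, DEAE-A25, Sephadex G-100). The thiophenol replaced 6-MP as methyl acceptor, with 25 μM [14C-methyl]AdoMet at pH 6.7 and 37 °C for 30 min. Stopped with borate pH 10, extracted, scintillation counted. Five or more concentrations near Km in triplicate, at least twice. Apparent Km by Wilkinson method, averaged.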

Substrate in data set [2]: Nc1ccccc1S
Described as §1. The gist of the method:
as §2

Substrate in data set [3]: Sc1ccccc1
The description is as §1. In outline: as §2

Substrate in data set [4]: Fc1ccc(S)cc1
Described as §1. The gist of the method: as §2

Substrate in data set [5]: COc1cccc(S)c1
Described as §1. In outline: as §2

Substrate in data set [6]: COc1ccc(S)cc1
Described as §1. In outline:
as §2

Substrate in data set [7]: Cc1ccc(S)cc1
Described as §1. In outline: as §2

Substrate in data set [8]: O=C(O)c1ccccc1S
Described as §1. In outline:
as §2

Substrate in data set [9]: Sc1cccc(Cl)c1
The description is as §1. In outline: as §2

Substrate in data set [10]: COc1ccccc1S
The data set is described as §1. In outline: as §2

Substrate in data set [11]: O=[N+]([O-])c1ccc(S)cc1
The data set is described as §1. The gist of the method:
as §2

Substrate in data set [12]: Sc1ccccc1Br
Described as §1. In outline: as §2

Substrate in data set [13]: Sc1ccc(Br)cc1
Described as §1. In outline: as §2

Substrate in data set [14]: Sc1ccc(Cl)cc1
The data set is described as §1. In outline: as §2

B1: Thiopurine S-methyltransferase (Homo sapiens), P51580 (protein)
chain: MDGTRTSLDIEEYSDTEVQKNQVLTLEEWQDKWVNGKTAFHQEQGHQLLKKHLDTFLKGKSGLRVFFPLCGKAVEMKWFADRGHSVVGVEISELGIQEFFTEQNLSYSEEPITEIPGTKVFKSSSGNISLYCCSIFDLPRTNIGKFDMIWDRGALVAINPGDRKCYADTMFSLLGKKFQYLLCVLSYDPTKHPGPPFYVPHAEIERLFGKICNIRCLEKVDAFEERHKSWGIDCLFEKLYLLTEK
Consider B1, for which the Km (commonly the concentration of substrate that gives half-maximal velocity) is 2.1 µM in data set [1]; 2.5 µM in data set [2]; 3.9 µM in data set [3]; 5.6 µM in [4]; 2.1 µM in data set [5]; 3.2 µM in data set [6]. Also, the Km in [7] is 5.9 µM; in data set [8], 7.8 µM; in data set [9], 2.4 µM; in data set [10], 2.6 µM; in [11] it was 6.5 µM; in [12], 0.8 µM. Moreover, the Km in data set [13] stood at 4.8 µM; in data set [14], 3.6 µM.
